Results pooled from the literature.
Lines come from different studies, so protocols differ.
Target: Receptor-interacting serine/threonine-protein kinase 2 (RIPK2, Homo sapiens, UniProt O43353)

SMILES	assay	setting	measurement	value
CCCCC(=O)Nc1ccc(-c2ccc3ncn(CCC)c(=O)c3c2)cn1	binding, competition with immobilised ligand	0.5 µM	remaining binding	98%
CC(C)S(=O)(=O)c1ccc2nccc(Nc3ccc4sc(C5CCCC5)nc4c3)c2c1	enzyme activity, inhibitor	1 µM	activity vs control	2.5%
C#Cc1cc(-c2cc(Nc3nc(N[C@@H](C)c4ccc(F)cn4)ncc3Cl)n[nH]2)ccc1C=O	enzyme activity, inhibitor	0.2 µM	inhibition	14.7%
COc1ccc2oc(-c3ccc4nc(N)oc4c3)c/c(=N\c3ccccc3NC(=O)CCN)c2c1	binding	1 µM	remaining binding	112%
Cc1ccc(NC(=O)c2ccnc(C(F)(F)F)c2)cc1-c1cc(OCCO)nc(N2CCOCC2)c1	binding, competition with immobilised ligand	1 µM	remaining binding	63%
CO[C@@H]1[C@H](N(C)C(=O)c2ccccc2)C[C@H]2O[C@]1(C)n1c3ccccc3c3c4c(c5c6ccccc6n2c5c31)C(=O)NC4	enzyme activity, inhibitor	1 µM	inhibition	0%
COc1ccc2[nH]c3c4[nH]c5ccc(OC)cc5c4c4c(c3c2c1)C(=O)NC4=O	binding, competition with immobilised ligand	1 µM	remaining binding	60%
C=CC(=O)N1CCC([C@@H]2CCNc3c(C(N)=O)c(-c4ccc(Oc5ccccc5)cc4)nn32)CC1	enzyme activity, inhibitor	1 µM	inhibition	96%
